Results taken from paper PMC7549103 (ACS Medicinal Chemistry Letters, 2020).
Blank lines part the entries; values can stand above or below the compound they belong to.

Legend:
RS4;11 cells = experiment: Cellular viability assay, RS4; type: cell-based; settings: Homo sapiens, RS4-11, 48 h, read-out: RS4;11 EC50
Method in brief: (§1)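 MOLT-4 is used as the BCL-XL-dependent human cancer cell line, and RS4;11 as the BCL-2-dependent line. Test compounds were tested in both lines in parallel.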

[1] = Single dose pharmacokinetics in rats; type: in vivo, Sprague-Dawley rats; settings: rat, single oral dose of 5 mg/kg
MOLT-4 cells [2] = experiment: Cellular viability assay, MOLT-4 cells; type: cell-based, human
Method in brief: as §1

eLogD7.4 = type: physicochemical; settings: pH 7.4
GST-BCL-XL = GST-BCL-XL (Homo sapiens, UniProt Q07817); type: binding; settings: BCL-XL TR-FRET Ki ratio
Sequence of GST-BCL-XL (Q07817 whole entry): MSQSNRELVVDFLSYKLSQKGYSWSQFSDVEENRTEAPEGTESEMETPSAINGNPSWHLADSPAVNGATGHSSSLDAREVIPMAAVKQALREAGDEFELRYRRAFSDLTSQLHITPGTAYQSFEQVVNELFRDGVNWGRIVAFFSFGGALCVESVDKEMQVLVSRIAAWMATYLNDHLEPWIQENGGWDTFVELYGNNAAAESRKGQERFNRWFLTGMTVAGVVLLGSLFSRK

[3] = Retest of activity over time; type: physicochemical
MOLT-4 cells [4] = settings: cytochrome c release, caspase-3/-7 activation, Annexin-V staining; cited from earlier work

EC50 (RS4;11 cells): > 5 µM
Cmax-coverage (total drug exposure) of the cellular EC50 [1]: approximately 3 fold
SMILES: Cc1c(-c2ccc(N3CCc4cccc(C(=O)Nc5nc6ccccc6s5)c4C3)nc2C(=O)O)cnn1Cc1ccccc1 [Compound 10]
activity in cells (in words) (MOLT-4 cells [2]; MOLT-4 (and RS4;11) cells, 10% human serum): low micromolar activity

eLogD7.4 (eLogD7.4): 3.02
SMILES: O=C(O)c1csc(N2CCc3cccc(C(=O)Nc4nc5ccccc5s4)c3C2)n1 [Compound 2]

improvement in target affinity relative to parent 6 (GST-BCL-XL): ~11 fold
SMILES: Cc1nn(Cc2ccccc2)c(C)c1-c1ccc(N2CCc3cccc(C(=O)Nc4nc5ccccc5s4)c3C2)nc1C(=O)O [Compound 11]

stability on storage (activity upon retest over time) [3]: lost activity upon retest over time
SMILES: O=C(Nc1nc2ccccc2s1)c1cccc2c1CN(c1ccc(-c3ccn(Cc4ccccc4)c3)c(C(=O)O)n1)CC2 [Compound 5]

chromatographic logD (eLogD7.4): 2.85
SMILES: O=C(O)c1cccc(N2CCc3cccc(C(=O)Nc4nc5ccccc5s4)c3C2)n1 [Compound 3]

EC50 (MOLT-4 cells [2]; Homo sapiens, MOLT-4, 48 h, read-out: MOLT-4 EC50, 10% HS, 48 hours): > 5 µM
SMILES: O=C(Nc1nc2ccccc2s1)c1cccc2c1CN(c1ccc(-c3cnn(Cc4ccccc4)c3)c(C(=O)O)n1)CC2 [Compound 6]

SMILES: Cc1c(-c2ccc(N3CCc4cccc(C(=O)Nc5nc6ccccc6s5)c4C3)nc2C(=O)O)cnn1CC12CC3CC(CC(C3)C1)C2 [Compound 13]
mechanism-based effects in MOLT-4 cells (MOLT-4 cells [4]): disrupted BCL-XL:BIM complexes and induced classical features of apoptosis
in vitro efficacy against MOLT-4, fold more potent than A-1155463 (1) (MOLT-4 cells [2]; 10% HS): 20 fold
